Measured values taken from ChEMBL document CHEMBL1123589, “Phenylpiperazine-based radiopharmaceuticals for brain imaging. 3. Synthesis and evaluation of radioiodinated 1-alkyl-4-phenylpiperazines” (J Med Chem, 1987).

Columns and labels:
Conditions in all cases: in vivo
Rattus norvegicus [1] = test: The biodistribution of the [125I]-labeled compound in rats after intravenous injection was evaluated in liver at 0.25 hr; value ranges from 0.32-0.39 (ID.kg/g); type: ADME, organism-based
Summary of the method: (§1)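 Male Sprague-Dawley rats (250–300 g) under ether anesthesia received 10–15 μCi of NCA radioiodinated (125I) tracer iv in 0.1 mL saline. Groups of 3 were killed at 0.25, 1 and 4 h. Blood and tissues were excised, weighed and counted in a γ-well scintillation counter. Values are % injected dose × body mass (kg) per g tissue, given as mean with range.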

Rattus norvegicus [2] = test: The biodistribution of the [125I]-labeled compound in rats after intravenous injection was evaluated in blood at 0.25 hrs (ID.kg/g); type: ADME, organism-based
Summary of the method: (§2)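 Male Sprague-Dawley rats (250–300 g) under ether anesthesia were given an iv injection of no-carrier-added 125I-labelled agent (10–15 μCi in 0.1 mL saline). The agent was iodinated with chloramine-T in acetate buffer and purified by C-18 HPLC. Groups of N = 3 were killed at 0.25, 1 and 4 h. Blood and tissues were weighed and γ-counted. Values are % ID·kg/g, mean (range).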

Rattus norvegicus [3] = test: The biodistribution of the [125I]-labeled compound in rats after intravenous injection was evaluated in fat at 0.25 hr (ID. kg/g); type: ADME, organism-based, Adipose tissue; summary of the method: as §2
Rattus norvegicus [4] = test: The biodistribution of the [125I]-labeled compound in rats after intravenous injection was evaluated in lung at 0.25 hrs; value ranges from 1.14-1.30 (ID.kg/g); type: ADME, organism-based; summary of the method: as §1
Rattus norvegicus [5] = test: The biodistribution of the [125I]-labeled compound in rats after intravenous injection was evaluated in kidney at 0.25 hr; value ranges from 0.49-0.61 (ID.kg/g); type: ADME, organism-based; summary of the method: as §1
Rattus norvegicus [6] = test: The biodistribution of the [125I]-labeled compound in rats after intravenous injection was evaluated in thyroid at 1.00 hrs; value ranges from 2.47-2.81 (ID.kg/g); type: ADME, organism-based, Thyroid gland
Rattus norvegicus [7] = test: The biodistribution of the [125I]-labeled compound in rats after intravenous injection was evaluated in adrenal at 1.00 hrs; value ranges from 0.61-1.12 (ID.kg/g); type: ADME, organism-based; summary of the method: as §1
Rattus norvegicus [8] = test: The biodistribution of the [125I]-labeled compound in rats after intravenous injection was evaluated in heart at 4.00 hrs (ID.kg/g); type: ADME, organism-based; summary of the method: as §1
Rattus norvegicus [9] = test: The biodistribution of the [125I]-labeled compound in rats after intravenous injection was evaluated in kidney at 4.00 hrs; value ranges from 0.23-0.24 (ID.kg/g); type: ADME, organism-based; summary of the method: as §1
Rattus norvegicus [10] = test: The biodistribution of the [125I]-labeled compound in rats after intravenous injection was evaluated in liver at 4.00 hrs; value ranges from 0.19-0.22 (ID.kg/g); type: ADME, organism-based; summary of the method: as §1
Rattus norvegicus [11] = test: The biodistribution of the [125I]-labeled compound in rats after intravenous injection was evaluated in lung at 4.00 hrs; value ranges from 0.35-0.36 (ID.kg/g); type: ADME, organism-based; summary of the method: as §1
Rattus norvegicus [12] = test: The biodistribution of the [125I]-labeled compound in rats after intravenous injection was evaluated in adrenal at 0.25 hrs; value ranges from 0.97-1.66 (ID.kg/g); type: ADME, organism-based; summary of the method: as §1
Rattus norvegicus [13] = test: The biodistribution of the [125I]-labeled compound in rats after intravenous injection was evaluated in liver at 1.00 hrs; value ranges from 0.30-0.36 (ID.kg/g); type: ADME, organism-based; summary of the method: as §1
Rattus norvegicus [14] = test: The biodistribution of the [125I]-labeled compound in rats after intravenous injection was evaluated in muscle at 1.00 hrs (ID.kg/g); type: ADME, organism-based, Muscle tissue
Summary of the method: (§3)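 Male Sprague-Dawley rats (250–300 g) under ether anesthesia given iv 0.1 mL saline containing 10–15 μCi of NCA ¹²⁵I-labeled agent (chloramine-T iodination, HPLC-purified). Groups of 3 killed at 0.25, 1 and 4 h. Blood and tissues excised, weighed and γ-counted. Values are mean (range) of % injected dose × body mass (kg) per gram of tissue.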

Rattus norvegicus [15] = test: The biodistribution of the [125I]-labeled compound in rats after intravenous injection was evaluated in kidney at 1.00 hrs; value ranges from 0.43-0.47 (ID.kg/g); type: ADME, organism-based; summary of the method: as §1
Rattus norvegicus [16] = test: The biodistribution of the [125I]-labeled compound in rats after intravenous injection was evaluated in thyroid at 0.25 hrs; value ranges from 2.05-2.47 (ID.kg/g); type: ADME, organism-based, Thyroid gland
Rattus norvegicus [17] = test: The biodistribution of the [125I]-labeled compound in rats after intravenous injection was evaluated in adrenal at 4.00 hrs; value ranges from 0.39-0.45 (ID.kg/g); type: ADME, organism-based; summary of the method: as §1
Rattus norvegicus [18] = test: The biodistribution of the [125I]-labeled compound in rats after intravenous injection was evaluated in brain at 1.00 hrs; value ranges from 0.21-0.27 (ID.kg/g); type: ADME, organism-based; summary of the method: as §1
Rattus norvegicus [19] = test: The biodistribution of the [125I]-labeled compound in rats after intravenous injection was evaluated in blood at 1.00 hrs (ID.kg/g); type: ADME, organism-based; summary of the method: as §2
Rattus norvegicus [20] = test: The biodistribution of the [125I]-labeled compound in rats after intravenous injection was evaluated in muscle at 4.00 hrs (ID.kg/g); type: ADME, organism-based, Muscle tissue; summary of the method: as §3
Rattus norvegicus [21] = test: The biodistribution of the [125I]-labeled compound in rats after intravenous injection was evaluated in heart at 0.25 hrs; value ranges from 0.23-0.28 (ID.kg/g); type: ADME, organism-based; summary of the method: as §1
Rattus norvegicus [22] = test: The biodistribution of the [125I]-labeled compound in rats after intravenous injection was evaluated in lung at 1.00 hrs; value ranges from 0.86-0.96 (ID.kg/g); type: ADME, organism-based; summary of the method: as §1
Rattus norvegicus [23] = test: The biodistribution of the [125I]-labeled compound in rats after intravenous injection was evaluated in muscle at 0.25 hrs (ID.kg/g); type: ADME, organism-based, Muscle tissue; summary of the method: as §3
Rattus norvegicus [24] = test: The biodistribution of the [125I]-labeled compound in rats after intravenous injection was evaluated in brain at 4.00 hrs; value ranges from 0.11-0.13 (ID.kg/g); type: ADME, organism-based; summary of the method: as §1
Rattus norvegicus [25] = test: The biodistribution of the [125I]-labeled compound in rats after intravenous injection was evaluated in fat at 4.00 hrs (ID.kg/g); type: ADME, organism-based, Adipose tissue; summary of the method: as §2
Rattus norvegicus [26] = test: The biodistribution of the [125I]-labeled compound in rats after intravenous injection was evaluated in thyroid at 4.00 hrs; value ranges from 2.51-3.60 (ID.kg/g); type: ADME, organism-based, Thyroid gland
Rattus norvegicus [27] = test: The biodistribution of the [125I]-labeled compound in rats after intravenous injection was evaluated in blood at 4.00 hrs (ID.kg/g); type: ADME, organism-based; summary of the method: as §2
Rattus norvegicus [28] = test: The biodistribution of the [125I]-labeled compound in rats after intravenous injection was evaluated in fat at 1.00 hrs (ID.kg/g); type: ADME, organism-based, Adipose tissue; summary of the method: as §2
Rattus norvegicus [29] = test: The biodistribution of the [125I]-labeled compound in rats after intravenous injection was evaluated in brain at 0.25 hrs; value ranges from 0.25-0.30 (ID.kg/g); type: ADME, organism-based; summary of the method: as §1
Rattus norvegicus [30] = test: The biodistribution of the [125I]-labeled compound in rats after intravenous injection was evaluated in heart at 1.00 hrs; value ranges from 0.16-0.21 (ID.kg/g); type: ADME, organism-based; summary of the method: as §1

Ic1ccc(N2CCN(C3CCCCC3)CC2)cc1
Biodistribution (Rattus norvegicus [1]): 0.39% | Biodistribution (Rattus norvegicus [2]): 0.01 % ID·kg/g | Biodistribution (Rattus norvegicus [3]): 0.01 % ID·kg/g | Biodistribution (Rattus norvegicus [4]): 1.3% | Biodistribution (Rattus norvegicus [5]): 0.61% | Biodistribution (Rattus norvegicus [6]): 2.81% | Biodistribution (Rattus norvegicus [7]): 1.12% | Biodistribution (Rattus norvegicus [8]): 0.08% | Biodistribution (Rattus norvegicus [9]): 0.24% | Biodistribution (Rattus norvegicus [10]): 0.22% | Biodistribution (Rattus norvegicus [11]): 0.36% | Biodistribution (Rattus norvegicus [12]): 1.66% | Biodistribution (Rattus norvegicus [13]): 0.36% | Biodistribution (Rattus norvegicus [14]): 0.03 %ID·kg/g | Biodistribution (Rattus norvegicus [15]): 0.47% | Biodistribution (Rattus norvegicus [16]): 2.47% | Biodistribution (Rattus norvegicus [17]): 0.45% | Biodistribution (Rattus norvegicus [18]): 0.27% | Biodistribution (Rattus norvegicus [19]): 0.01 % ID·kg/g | Biodistribution (Rattus norvegicus [20]): 0.01 %ID·kg/g | Biodistribution (Rattus norvegicus [21]): 0.28% | Biodistribution (Rattus norvegicus [22]): 0.96% | Biodistribution (Rattus norvegicus [23]): 0.03 % ID·kg/g | Biodistribution (Rattus norvegicus [24]): 0.13% | Biodistribution (Rattus norvegicus [25]): 0.01% | Biodistribution (Rattus norvegicus [26]): 3.6% | Biodistribution (Rattus norvegicus [27]): 0.01 % ID·kg/g | Biodistribution (Rattus norvegicus [28]): 0.01 % ID·kg/g | Biodistribution (Rattus norvegicus [29]): 0.3% | Biodistribution (Rattus norvegicus [30]): 0.21%
